Test system: MS2 coat protein
Assay: apparent Kd, MS2 coat protein; higher = weaker binding; RNA-MaP array; FMN 200 µM where present
Method in brief: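 Stalled E. coli RNA polymerase transcribed each design on Illumina sequencing-chip clusters. The clusters were titrated with SNAP-549-labelled MS2 coat protein, starting at 0.7 or 1.5 nM and doubling up to 3 µM, first without ligand and then with constant ligand, in 100 mM Tris-HCl pH 7.5, 80 mM KCl, 4 mM MgCl2, BSA, DTT, yeast tRNA and Tween-20. Green signal was normalised to red-channel RNA signal and to the control-cluster median Fmax. The apparent Kd is the median of filtered binding-curve fits made for each cluster.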

[1] = designed as: OFF switch for flavin mononucleotide, no ligand
[2] = ligand present: flavin mononucleotide, designed as: OFF switch for flavin mononucleotide
[3] = designed as: ON switch for flavin mononucleotide, no ligand
[4] = ligand present: flavin mononucleotide, designed as: ON switch for flavin mononucleotide

Row | Sequence | apparent Kd [1] | apparent Kd [2] | apparent Kd [3] | apparent Kd [4]
1 | AUCAGCUCGUCAGGAUAUUCGUCACUGCGUCAGCAGUGUGGUAAGAUCACAUGAGGAUCACCCAUGUAGAAGGGACGAGCUGAU | 8.23 nM | 19.2 nM |  | 
2 | GACAACAGAGGAUAUGCAUUGAGAUAGUUAUGAAGGUUGUUACAUGAGGAUCACCCAUGUAGAAGGCUGUCGUU | 18.3 nM | 24.3 nM |  | 
3 | GCGCAGUCAGGAUAUGCCGCUUGCGAUCACCGUUGGCAAAGGCAGAAGGGACAUGAGGAUCACCCAUGUGGCGC | 19.3 nM | 22.9 nM |  | 
4 | UUUAUACAUGAGGAUCACCCAUGUCAACAAAGUCGAGGAUAUGGGCAUAUUAUCUUAUUUCCAGAAGGCGAAUUCU |  |  | 233 nM | 73.3 nM
5 | AUAAAACAUGAGGAUCACCCAUGUCAACAAAAUCGAGGAUAUGGACAGACUUCGGUCUGUCCAGAAGGCGAAUAAU |  |  | 13.7 nM | 14.6 nM
6 | CCUCUACAUGAGGAUCACCCAUGUGAGGAUAUAAGAUUGCGGAUUCCGCACUACGGUCUUAGAAGGCGCGUGGA | 19 nM | 38.1 nM |  | 
7 | GCAGACGUAGUGAGGAUAUGCUCUACCUCGGUAGAGCAGAAGGCACAUGAGGAUCACCCAUGUGAUUUUUCUGC | 40 nM | 573 nM |  | 
8 | UUACAUACAAAGGUACAUGAGGAUCACCCAUGUUUGUUGGGAAGAAGGGUAACAGUACUACACAUACAGGAUAUUUCACAAAUA |  |  | 86.8 nM | 56.4 nM
9 | GUCUCGAUGUAAGGAUAUGCAGUGGAUAACACUGCAGAAGGUACAUGAGGAUCACCCAUGUAUAUGAAAGAUAAUAAACGAGAC | 14.4 nM | 19.8 nM |  | 
10 | ACUUCCCAGGAGAAGGGACAAGGCGGAGCCCGUACAUGAGGAUCACCCAUGUCAGGAUAUCCAUGCCGGAAGCUAACCCAGUUA | 6.42 nM | 10.1 nM |  | 
11 | UCGCGGGAGCAGAAGGGAUAGGCCUAUUGUCGUGGAGUCUAAACUUAACAUGAGGAUCACCCAUGUCAGGAUAUGCCCACGCGA | 9.89 nM | 10.5 nM |  | 
12 | AAAAAACAUGAGGAUCACCCAUGUAAAAAAAUCGCAGGAUAUAAGGUCGCGAAAGCGACCUUAGAAGGGCGAUCCU |  |  | 267 nM | 78.1 nM
13 | GGAGUGUGAGGAUAUAUGGUGAAGGUGAAGAGAGAGGAGGAGUAGAAGGUACAUGAGGAUCACCCAUGUUUAGG | 47 nM | 41.3 nM |  | 
14 | GAGUGGAGGUAAGGAUAUACAAUGAUAAUCACAGUAGAAGGUACUAACAUGAGGAUCACCCAUGUAGGACUAUACCAGAGAGGG |  |  | 17.4 nM | 18 nM
15 | GGAUUACAUGAGGAUCACCCAUGUGAGGAUAUCGAUGUCCUCAGUCGAGUGCGGGACUCGAGAAGGCACUUGGA | 77 nM | 57.5 nM |  | 
16 | UAGAAGUCAGGAUAUGCAUGGCGGGACUUGCGUCGUGGCGUGCAGAAGGGACAUGAGGAUCACCCAUGUAAAGC | 49 nM | 43 nM |  | 
17 | GGCGCAGCGGAGAAGGACGUGGCUCGCCACCACGUAGGAUAUCCCUGUGUACCGAAUUGUUACAUGAGGAUCACCCAUGUGGAC |  |  | 6.16 nM | 6.28 nM
18 | CGCUAAGAUGGGUCUAAUGGAGCAUAGGAUAUGCUUGUACAUGAGGAUCACCCAUGUAAUAUUGUGCAGAAGGGUGCAUUUGCG |  |  | 127 nM | 61.7 nM
19 | ACCAUGGUACAGAAGGGCAAUUUAUUUAUUUAUUAUUUAGUACUGCAUUGCAGGAUAUGUUUAACAUGAGGAUCACCCAUGUAC |  |  | 31.8 nM | 21.4 nM
20 | AAAUUUAACGAAGGAUAUGGAUACAUGAGGAUCACCCAUGUUUAUUUUGUGAUCUUGUAUAAGUACCAGAAGGUCGUAUACAUA | 165 nM | 459 nM |  | 
21 | AUGAGGUCAGGAUAUGCAUGGCGGGACUUGCGUCGUGGCGUGCAGAAGGGACAUGAGGAUCACCCAUGUGGAGC | 73.4 nM | 169 nM |  | 

Row | Sequence | apparent Kd [1] | apparent Kd [2] | apparent Kd [3] | apparent Kd [4]
22 | CGUAUUAAACAAGGAUAUCAUUUGUGUACAAGUUUUACAUGAGGAUCACCCAUGUUAAAUGGUUUUGAGAAGGUGUUUAGAUCG |  |  | 35.3 nM | 25.9 nM
23 | AAAUAAAUUAGUAUGAUAUCUUCACAUGAGGAUCACCCAUGUCAGGAUAUUUGUCCUAAAAGGACAGAGAAGGGACAUACUAUA | 6.08 nM | 8.31 nM |  | 
24 | UUAAUUAAUUAAUUCGUCAAUUACAUGAGGAUCACCCAUGUAUAGGAUAUGCAGUGGAAUACACUGCAGAAGGAUACAUAGACG | 22.6 nM | 41.5 nM |  | 
25 | AAUUUACAUGAGGAUCACCCAUGUCAGGAUAUGGUUUUAUUUUUUUCUUUUUUUGAUUCCAGAAGGGACAGUUA | 148 nM | 79.6 nM |  | 
26 | UUAUUAUAUGUAGGAUAUGCAUAUUAUUAUUAUGCAGAAGGACAUGAGGAUCACCCAUGUAUGUUGUUAUUAUAUAUUAUAUAU | 25.2 nM | 34.5 nM |  | 
27 | UGUAUGGACAGAGGAUAUACGGAUAGGAUCUACUAUCUUCUUCAAAUAACAUGAGGAUCACCCAUGUAGAAGGCUGUCCAUACU | 16.1 nM | 35.1 nM |  | 
28 | UGCAUCUGAGGAUAUCACAUGUGGAACAUGAGGAUCACCCAUGUGAUCCACAUGCCGUUGUGAGAAGGCAGUAAAA | 314 nM | 193 nM |  | 
29 | UUGGUUGUCGUAGGAUAUGUAGGAUAUUCCUACAUGAGGAUCACCCAUGUUCGCAUGGAAGAAGGACAGAAGGACGAUGACCAA |  |  | 1080 nM | 10.4 nM
30 | AUAUGAGAAGCAGGAUAUGUGAAAAAAAAACAUACAGAAGGGUUUAUGGAAAAACAUGAGGAUCACCCAUGUUCUUUGUGAUGA |  |  | 33.5 nM | 32.4 nM
31 | AGGCGACAUGAGGAUCACCCAUGUGAGGAUAUCGAACUCAACUGAGGAGAGAGUAAGGCGAGAAGGCACACAGU | 22.1 nM | 36.4 nM |  | 
32 | GGAAAGAAAAGCGAGGAUAUGCUAGGUAAUACAUGAGGAUCACCCAUGUUUUUUUUUAACAAAUUGCAGAAGGCGCAAGAAAGAAA |  |  | 24.5 nM | 17.4 nM
33 | GCGUCAGGAGGAUAUACAUGAGGAUCACCCAUGUAACACGGGAUCGUCGUUUAGUAGAGUAGAAGGCCUAUUGU | 64.1 nM | 106 nM |  | 
34 | CUCGAGUUAGGAUAUUGAACGUAACAAGCGGGAACUCCCGCCAAGAAGGAACAUGAGGAUCACCCAUGUGAAAC | 21 nM | 21.3 nM |  | 
35 | CGCUGUCUCGCAGGAUAUGCAUUGGAUUACAAUGCAGAAGGGCGAUUACAUGAGGAUCACCCAUGUGUUGACAGUGAAGAAGAU |  |  | 113 nM | 25.5 nM
36 | GCCAGGGAUUCAGGAUAUAUUAGCCGAGGCCGCGUAGAAGGGAAAUCCUGACAUGAGGAUCACCCAUGUCGACCCGCCUUCCUA |  |  | 46.7 nM | 45.6 nM
37 | GCUUCGGCAGGAUAUACAUGAGGAUCACCCAUGUUGAAGUUGAAGAUCUUCGGCUUCGGUAGAAGGGUUGAAGU | 38 nM | 32.1 nM |  | 
38 | CGCCUGCGUAGAAUUAGCAGCUGACAGGAUAUGACAUGAGGAUCACCCAUGUGAAAUAAGAAGAGUCAGAAGGGUCACGACGCG | 10.8 nM | 8.77 nM |  | 
39 | CUGUGUAAAGGAUAUACAUGAGGAUCACCCAUGUGAUGUCCAAACCUGAACGGUUCGUGUAGAAGGUUGCUCUU | 20.9 nM | 19 nM |  | 
40 | ACCAAUGCAGGAUAUACAUGAGGAUCACCCAUGUAUAACCUACAUAGAUGAUCAUCAUGUAGAAGGGCAUUGGA | 12.5 nM | 10.1 nM |  | 
41 | CUGAUGUCAGGAUAUCGGUGGCUCACUUGUGUGUGCCAGACCGAGAAGGGACAUGAGGAUCACCCAUGUUUUUA | 86.1 nM | 370 nM |  | 
42 | UUUUCUUUUGUGAGGAUAUACUUCUUUUUCUUUUUGUAGAAGGCACAUGAGGAUCACCCAUGUUUUCUUUUCUC | 12.1 nM | 16 nM |  | 

Source: the EternaBench riboswitch data
